Source: paper PMC8428831 (Plant Biotechnology Journal, 2021)

Experiments:
CgS = molecular target: T1, CgS (Arabidopsis thaliana, UniProt P55217); experiment: Micro Scale Thermophoresis; type: binding
T1 sequence (P55217 69-563): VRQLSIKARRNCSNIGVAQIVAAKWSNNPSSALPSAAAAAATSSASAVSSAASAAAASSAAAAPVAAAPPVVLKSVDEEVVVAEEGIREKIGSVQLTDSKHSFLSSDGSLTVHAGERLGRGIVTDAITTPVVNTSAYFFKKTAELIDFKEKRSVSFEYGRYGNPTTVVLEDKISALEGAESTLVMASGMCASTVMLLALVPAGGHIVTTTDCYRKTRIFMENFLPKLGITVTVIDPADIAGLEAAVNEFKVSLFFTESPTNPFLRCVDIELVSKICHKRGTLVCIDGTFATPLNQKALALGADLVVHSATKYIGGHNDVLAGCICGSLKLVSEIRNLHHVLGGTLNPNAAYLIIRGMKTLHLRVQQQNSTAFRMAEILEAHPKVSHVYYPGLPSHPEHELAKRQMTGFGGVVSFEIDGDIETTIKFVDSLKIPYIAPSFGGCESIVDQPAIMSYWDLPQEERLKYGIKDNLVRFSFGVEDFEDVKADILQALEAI
Method in brief: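 Purified recombinant AtCgS labelled with an amine-reactive fluorophore, 100 nM per capillary. Incubated with a dilution series of test compound and measured by microscale thermophoresis (Monolith NT.115). Baseline normalised to the mean of the three lowest concentrations. Signal fitted to a single-site binding model to give Kd.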

[1] = tested on: methionine auxotroph E. coli transformed with AtCgS; type: cell-based; settings: for Bacterial growth with external methionine / Bacterial growth without external methionine: 50 µM compound, M9 minimal media; for Bacterial growth with external methionine: methionine 40 mg/L; for Bacterial growth without external methionine: no methionine
Method in brief: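 Methionine-auxotroph E. coli LE392 carrying pQE-30–AtCgS grown in M9 minimal medium with IPTG, with or without 40 mg/L methionine. Test compound at 50 µM final, or a concentration series, from a 50 mM DMSO stock; DMSO-only controls (0.1%). OD600 read every 20 min for about 1000 min at 37 °C with orbital shaking. Curve slopes from a linear fit; slope ratio versus DMSO, in duplicate.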

Row | SMILES | Kd (CgS) [µM] | Bacterial growth with external methionine [1] | Bacterial growth without external methionine [1] | Bacterial growth curves, dose–response without external methionine ([1]; variable concentrations, M9, no methionine) | Bacterial growth curves, dose–response with external methionine ([1]; variable concentrations, M9, with methionine)
1 | Cc1cc(O)nc(-c2cccc(NC(=O)c3c(O)cccc3F)c2)n1 [CGSI‐1, 2‐fluoro‐6‐hydroxy‐N‐(3‐(4‐hydroxy‐6‐methylpyrimidin‐2‐yl)phenyl)benzamide] | 29.4 | not active in its presence | active in the absence of methionine | clear dose–response behaviour | no effect
2 | C#CCC(N)C(=O)O (stereo not shown) [PAG, propargyl‐glycine, reference compound] |  | the cells grew in the presence of PAG | significantly inhibits cell growth |  | 
